Reference: ChEMBL document CHEMBL1921740, “Pyrrolamide DNA gyrase inhibitors: optimization of antibacterial activity and efficacy” (Bioorg Med Chem Lett, 2011)
In brackets after ≈: the same amount, converted by molar mass.

Legend:
Escherichia coli [1] = assay: Antibacterial activity against TolC-deficient Escherichia coli ARC524; type: functional
Moraxella catarrhalis = assay: Antibacterial activity against Moraxella catarrhalis ARC445; type: functional
Escherichia coli [2] = assay: Antibacterial activity against Escherichia coli ARC523; type: functional
Staphylococcus aureus [3] = assay: Antibacterial activity against methicillin-resistant, quinolone-resistant Staphylococcus aureus ARC517; type: functional
Haemophilus influenzae = assay: Antibacterial activity against Haemophilus influenzae ARC446; type: functional
Streptococcus pneumoniae [4] = assay: Antibacterial activity against Streptococcus pneumoniae ARC548 infected in po dosed CD1 mouse lung infection pneumonia model assessed as dose required to maximum effect on reduction of viable bacterial counts administered 18 hrs after post infection measured after 24 hrs; type: functional
Outline: (§1)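 Mice infected in the lung with S. pneumoniae received oral doses of drug or vehicle starting 18 h post-infection, at 40, 60 or 80 mg/kg, with a pre-treatment control group. Lungs were taken 24 h after treatment began, and homogenates were serially diluted and plated for viable counts. Results are reported as group mean log CFU/lung ± standard error.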

Enterococcus faecium = assay: Antibacterial activity against Enterococcus faecium ARC073; type: functional
Staphylococcus aureus [5] = assay: Antibacterial activity against Staphylococcus aureus ARC516; type: functional
Streptococcus pneumoniae [6] = assay: Antibacterial activity against Streptococcus pneumoniae ARC548; type: functional
Streptococcus pneumoniae [7] = assay: Antibacterial activity against Streptococcus pneumoniae ARC548 infected in po dosed CD1 mouse lung infection pneumonia model assessed as reduction in viable bacterial counts administered 18 hrs after post infection measured after 24 hrs; type: functional; outline: as §1
DNA gyrase subunit B = DNA gyrase subunit B (Staphylococcus aureus, UniProt P0A0K8); assay: Inhibition of ATPase activity of recombinant Staphylococcus aureus DNA gyrase B hybrid tetramer enzyme reconstituted from Escherichia coli GyrA by ammonium molybdate/malachite green phosphate assay
Outline: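 GyrB ATPase activity of a hybrid tetramer reconstituted in vitro from recombinant S. aureus protein. Released phosphate detected with ammonium molybdate/malachite green. Test compound assayed across a range of concentrations.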

[8] = Escherichia coli, ARC524, read-out: MIC
[9] = Moraxella catarrhalis, ARC445, read-out: MIC
[10] = Staphylococcus aureus, ARC517, read-out: MIC
[11] = Haemophilus influenzae, ARC446, read-out: MIC
[12] = Enterococcus faecium, ARC073, read-out: MIC
[13] = Staphylococcus aureus, ARC516, read-out: MIC
[14] = Streptococcus pneumoniae, ARC548, read-out: MIC

DNA gyrase subunit B, sequence (P0A0K8 whole entry): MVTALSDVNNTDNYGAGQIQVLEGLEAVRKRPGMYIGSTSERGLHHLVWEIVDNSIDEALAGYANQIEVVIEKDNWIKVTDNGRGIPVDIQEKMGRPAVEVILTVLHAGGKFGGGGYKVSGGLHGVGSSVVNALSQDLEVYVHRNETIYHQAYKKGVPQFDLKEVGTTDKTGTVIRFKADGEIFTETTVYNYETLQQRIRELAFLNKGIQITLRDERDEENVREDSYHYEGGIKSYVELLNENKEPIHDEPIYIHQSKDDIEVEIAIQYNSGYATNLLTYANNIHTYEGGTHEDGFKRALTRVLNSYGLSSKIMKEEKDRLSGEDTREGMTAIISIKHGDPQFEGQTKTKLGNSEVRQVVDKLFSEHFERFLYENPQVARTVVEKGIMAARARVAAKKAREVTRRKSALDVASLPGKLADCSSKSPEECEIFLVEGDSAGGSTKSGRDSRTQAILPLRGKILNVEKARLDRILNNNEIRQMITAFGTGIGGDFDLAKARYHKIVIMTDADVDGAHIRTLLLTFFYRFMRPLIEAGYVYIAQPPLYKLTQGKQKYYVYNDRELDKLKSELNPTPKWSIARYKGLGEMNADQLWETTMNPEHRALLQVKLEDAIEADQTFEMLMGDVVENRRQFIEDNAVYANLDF

Compound | MIC (Escherichia coli [1]; [8]) | MIC (Moraxella catarrhalis; [9]) | MIC (Escherichia coli [2]) | MIC (Staphylococcus aureus [3]; [10]) | MIC (Haemophilus influenzae; [11]) | Activity (Streptococcus pneumoniae [4]) | MIC (Enterococcus faecium; [12]) | MIC (Staphylococcus aureus [5]; [13]) | MIC (Streptococcus pneumoniae [6]; [14]) | Activity (Streptococcus pneumoniae [7]) | ED50 (Streptococcus pneumoniae [7]) | IC50 (DNA gyrase subunit B) | MIC (Escherichia coli [1]) | MIC (Moraxella catarrhalis) | MIC (Staphylococcus aureus [3]) | MIC (Haemophilus influenzae) | MIC (Enterococcus faecium) | MIC (Staphylococcus aureus [5]) | MIC (Streptococcus pneumoniae [6])
Cc1[nH]c(C(=O)N[C@@H]2CCN(c3ncc(C(=O)O)s3)C[C@@H]2F)c(Cl)c1Cl | 0.06 µg/mL (≈ 0.142 µM) | 0.06 µg/mL (≈ 0.142 µM) | > 64 µg/mL | 2 µg/mL (≈ 4.75 µM) | 0.25 µg/mL (≈ 0.593 µM) | 80 mg/kg | 0.25 µg/mL (≈ 0.593 µM) | 2 µg/mL (≈ 4.75 µM) | 0.06 µg/mL (≈ 0.142 µM) | Dose-dependent effect | 54 mg/kg |  |  |  |  |  |  |  | 
Cc1[nH]c(C(=O)NC2CCN(c3ncc(C(=O)O)s3)CC2)c(Cl)c1Cl | 0.25 µg/mL (≈ 0.62 µM) | 0.5 µg/mL (≈ 1.24 µM) | > 64 µg/mL | 8 µg/mL (≈ 19.8 µM) | 2 µg/mL (≈ 4.96 µM) |  | 2 µg/mL (≈ 4.96 µM) | 8 µg/mL (≈ 19.8 µM) | 0.5 µg/mL (≈ 1.24 µM) |  |  | 20 nM |  |  |  |  |  |  | 
Cc1ccc(C(=O)NC2CCN(c3cc(C(N)=O)cc(Cl)n3)CC2)[nH]1 | > 64 µg/mL | > 64 µg/mL | > 64 µg/mL | > 64 µg/mL | > 64 µg/mL |  | > 64 µg/mL | > 64 µg/mL | > 64 µg/mL |  |  | 6900 nM |  |  |  |  |  |  | 
Cc1[nH]c(C(=O)NC2CCN(c3cc(C(=O)O)cc(Cl)n3)CC2)c(Cl)c1Cl | 0.25 µg/mL (≈ 0.579 µM) | 0.13 µg/mL (≈ 0.301 µM) | > 64 µg/mL | 2 µg/mL (≈ 4.63 µM) | 4 µg/mL (≈ 9.27 µM) |  | 1 µg/mL (≈ 2.32 µM) | 2 µg/mL (≈ 4.63 µM) | 0.5 µg/mL (≈ 1.16 µM) |  |  | 10 nM |  |  |  |  |  |  | 
CONC(=O)c1cnc(N2CCC(NC(=O)c3[nH]c(C)c(Cl)c3Cl)CC2)s1 | 0.25 µg/mL (≈ 0.578 µM) | 1 µg/mL (≈ 2.31 µM) | > 64 µg/mL | 8 µg/mL (≈ 18.5 µM) | 16 µg/mL (≈ 37 µM) |  | 8 µg/mL (≈ 18.5 µM) | 8 µg/mL (≈ 18.5 µM) | 1 µg/mL (≈ 2.31 µM) |  |  | 50 nM |  |  |  |  |  |  | 
Cc1[nH]c(C(=O)NC2CCN(c3cc(C(N)=O)cc(Cl)n3)CC2)c(Cl)c1Cl | 2 µg/mL (≈ 4.64 µM) | 2 µg/mL (≈ 4.64 µM) | > 64 µg/mL | 4 µg/mL (≈ 9.29 µM) | > 64 µg/mL |  | 4 µg/mL (≈ 9.29 µM) | 4 µg/mL (≈ 9.29 µM) | 1 µg/mL (≈ 2.32 µM) |  |  | 30 nM |  |  |  |  |  |  | 
Cc1[nH]c(C(=O)N[C@H]2CCN(c3ncc(C(=O)O)s3)C[C@H]2F)c(Cl)c1Cl |  |  |  |  |  |  |  |  |  |  |  | 35 nM | 0.5 µg/mL (≈ 1.19 µM) | 1 µg/mL (≈ 2.37 µM) | 32 µg/mL (≈ 76 µM) | 4 µg/mL (≈ 9.49 µM) | 4 µg/mL (≈ 9.49 µM) | 16 µg/mL (≈ 38 µM) | 2 µg/mL (≈ 4.75 µM)
Cc1[nH]c(C(=O)NC2CCN(c3cc(C(N)=O)cc(Cl)n3)CC2)cc1Br | 4 µg/mL (≈ 9.08 µM) | 8 µg/mL (≈ 18.2 µM) | > 64 µg/mL | 32 µg/mL (≈ 72.6 µM) | 64 µg/mL (≈ 145 µM) |  | > 64 µg/mL | 32 µg/mL (≈ 72.6 µM) | 4 µg/mL (≈ 9.08 µM) |  |  | 100 nM |  |  |  |  |  |  | 
Cc1[nH]c(C(=O)NC2CCN(c3cc(C(N)=O)cc(Cl)n3)CC2)cc1Cl | 8 µg/mL (≈ 20.2 µM) |  | > 64 µg/mL | 32 µg/mL (≈ 80.8 µM) | > 64 µg/mL |  | > 32 µg/mL | > 32 µg/mL | 4 µg/mL (≈ 10.1 µM) |  |  | 110 nM |  |  |  |  |  |  | 
Cc1[nH]c(C(=O)NC2CCN(C3CN[C@H](C(=O)O)C3)CC2)c(Cl)c1Cl (stereo not given in full) | > 64 µg/mL | > 64 µg/mL | > 64 µg/mL | > 64 µg/mL | > 64 µg/mL |  | > 64 µg/mL | > 64 µg/mL | > 64 µg/mL |  |  | 129000 nM |  |  |  |  |  |  | 
Cc1[nH]c(C(=O)N[C@H]2CCN(c3ncc(C(=O)O)s3)C[C@H]2F)c(Cl)c1Cl (racemic) |  |  | > 64 µg/mL |  |  |  |  |  |  |  |  | < 10 nM | 0.13 µg/mL (≈ 0.309 µM) | <0.06 µg/mL | 4 µg/mL (≈ 9.49 µM) | 0.5 µg/mL (≈ 1.19 µM) | 0.5 µg/mL (≈ 1.19 µM) | 2 µg/mL (≈ 4.75 µM) | 0.13 µg/mL (≈ 0.309 µM)
Cc1[nH]c(C(=O)NC2CCN(c3nnco3)CC2)c(Cl)c1Cl | 4 µg/mL (≈ 11.6 µM) | 4 µg/mL (≈ 11.6 µM) | > 64 µg/mL | 32 µg/mL (≈ 93 µM) | 64 µg/mL (≈ 186 µM) |  | 32 µg/mL (≈ 93 µM) | 32 µg/mL (≈ 93 µM) | 4 µg/mL (≈ 11.6 µM) |  |  | 230 nM |  |  |  |  |  |  | 
Cc1[nH]c(C(=O)NC2CCN(c3cc(C(N)=O)cc(Cl)n3)CC2)cc1C#N |  |  |  | > 64 µg/mL | > 64 µg/mL |  |  |  | 4 µg/mL (≈ 10.3 µM) |  |  | 150 nM |  |  |  |  |  |  | 
Cc1[nH]c(C(=O)N[C@@H]2CCN(c3ncc(C(=O)O)s3)C[C@H]2F)c(Cl)c1Cl (racemic) | 4 µg/mL (≈ 9.49 µM) | 16 µg/mL (≈ 38 µM) | > 64 µg/mL | > 64 µg/mL | 64 µg/mL (≈ 152 µM) |  | 32 µg/mL (≈ 76 µM) | > 64 µg/mL | 8 µg/mL (≈ 19 µM) |  |  | 110 nM |  |  |  |  |  |  | 
Cc1[nH]c(C(=O)NC2CCN(c3nc(C(=O)O)cs3)CC2)c(Cl)c1Cl | 0.25 µg/mL (≈ 0.62 µM) | 0.5 µg/mL (≈ 1.24 µM) | > 64 µg/mL | 8 µg/mL (≈ 19.8 µM) | 2 µg/mL (≈ 4.96 µM) |  | 4 µg/mL (≈ 9.92 µM) | 8 µg/mL (≈ 19.8 µM) | 0.5 µg/mL (≈ 1.24 µM) |  |  | 20 nM |  |  |  |  |  |  | 
